Test results taken from ChEMBL document CHEMBL2146357, “Cellular zwitterionic metabolite analogs simultaneously enhance reaction rate, thermostability, salt tolerance, and substrate specificity of α-glucosidase” (Bioorg Med Chem, 2011).
Activity calls are given as the source filed them. The calls are words filed in the database; no cut-off is given here.

Experiments:
[1] = test system: Geobacillus stearothermophilus; assay: Activity of Bacillus stearothermophilus alpha-glucosidase assessed as production of p-nitrophenol using p-nitrophenyl-alpha-D-glucopyranoside as substrate at 50 mM after 3 mins by spectrophotometer
Method in brief: (§1)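 B. stearothermophilus α-glucosidase at 2.5 × 10^-5 mg/mL in 0.1 M phosphate buffer pH 7.0 with 2.0 mM p-nitrophenyl-α-D-glucopyranoside and 0–1000 mM solute, 37 °C. Release of p-nitrophenol followed at 405 nm. Initial slopes converted to velocities (ε 10900 cm^-1 M^-1), averaged over five runs. Activity = initial velocity with solute divided by initial velocity without solute.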

Saccharomyces cerevisiae [2] = assay: Activity of Saccharomyces cerevisiae alpha-glucosidase assessed as production of p-nitrophenol using p-nitrophenyl-alpha-D-glucopyranoside as substrate at 50 mM after 3 mins by spectrophotometer
Method in brief: (§2)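 Enzymes were α-glucosidase from S. cerevisiae or from yeast at 2.5 × 10^-5 mg/mL, with 2.0 mM substrate and 0 or 50 mM solute in 100 mM phosphate pH 7.0 at 37 °C. p-Nitrophenol formation was read at 405 nm. Initial velocities (average of five) were expressed as the ratio of the value with solute to the value without solute.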

Saccharomyces cerevisiae [3] = assay: Activity of commercial yeast alpha-glucosidase assessed as production of p-nitrophenol using p-nitrophenyl-alpha-D-glucopyranoside as substrate at 50 mM after 3 mins by spectrophotometer; method in brief: as §2
[4] = test system: Geobacillus stearothermophilus; assay: Activity of Bacillus stearothermophilus alpha-glucosidase activity assessed as production of p-nitrophenol using p-nitrophenyl-alpha-D-glucopyranoside as substrate at 800 mM after 3 mins by spectrophotometer; method in brief: as §1
[5] = test system: Geobacillus stearothermophilus; assay: Thermostabilization of Bacillus stearothermophilus alpha-glucosidase at 50 mM
Method in brief: (§3)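 Optimum conditions were scanned with 0 or 50 mM solute, 2.5 × 10^-5 mg/mL B. stearothermophilus α-glucosidase and 2.0 mM substrate in 0.10 M phosphate. pH was varied from 6.4 to 7.9, NaCl from 0 to 2.5 M, and temperature was also varied. Activity was read as p-nitrophenol release at 405 nm.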

[6] = test system: Geobacillus stearothermophilus; assay: Enhancement of NaCl salt tolerance at Bacillus stearothermophilus alpha-glucosidase at 50 mM; method in brief: as §3
[7] = test system: Geobacillus stearothermophilus; assay: Effect on optimum pH of Bacillus stearothermophilus alpha-glucosidase at 50 mM; method in brief: as §3
[8] = test system: Geobacillus stearothermophilus; assay: Activity of Bacillus stearothermophilus alpha-glucosidase activity assessed as production of p-nitrophenol using p-nitrophenyl-alpha-D-glucopyranoside as substrate at 1000 mM after 3 mins by spectrophotometer; method in brief: as §1
[9] = test system: Geobacillus stearothermophilus; assay: Increase of Bacillus stearothermophilus alpha-glucosidase activity assessed as fold increase in reaction initial velocity using p-nitrophenyl-alpha-D-galactopyranoside as substrate at 750 mM after 3 mins by spectrophotometer relative to control
Method in brief: (§4)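 Enzyme: B. stearothermophilus α-glucosidase, 2.5 × 10^-5 mg/mL, with 2.0 mM substrate (p-nitrophenyl α-D-glucoside, β-D-glucoside, α-D-galactoside or α-D-mannoside) and 0, 50 or 750 mM solute in 100 mM phosphate pH 7.0 at 37 °C. Initial velocities came from A405 slopes (five measurements). Results given as v(presence)/v(absence).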

[10] = test system: Geobacillus stearothermophilus; assay: Increase of Bacillus stearothermophilus alpha-glucosidase activity assessed as fold increase in reaction initial velocity using p-nitrophenyl-beta-D-glucopyranoside as substrate at 750 mM after 3 mins by spectrophotometer relative to control; method in brief: as §4
[11] = test system: Geobacillus stearothermophilus; assay: Increase of Bacillus stearothermophilus alpha-glucosidase activity assessed as fold increase in reaction initial velocity using p-nitrophenyl-alpha-D-glucopyranoside as substrate at 750 mM after 3 mins by spectrophotometer relative to control; method in brief: as §4
[12] = test system: Geobacillus stearothermophilus; assay: Increase of Bacillus stearothermophilus alpha-glucosidase activity assessed as fold increase in reaction initial velocity using p-nitrophenyl-alpha-D-mannopyranoside as substrate at 50 mM after 3 mins by spectrophotometer relative to control; method in brief: as §4
[13] = test system: Geobacillus stearothermophilus; assay: Increase of Bacillus stearothermophilus alpha-glucosidase activity assessed as fold increase in reaction initial velocity using p-nitrophenyl-alpha-D-galactopyranoside as substrate at 50 mM after 3 mins by spectrophotometer relative to control; method in brief: as §4
[14] = test system: Geobacillus stearothermophilus; assay: Increase of Bacillus stearothermophilus alpha-glucosidase activity assessed as fold increase in reaction initial velocity using p-nitrophenyl-beta-D-glucopyranoside as substrate at 50 mM after 3 mins by spectrophotometer relative to control; method in brief: as §4
[15] = test system: Geobacillus stearothermophilus; assay: Increase of Bacillus stearothermophilus alpha-glucosidase activity assessed as fold increase in reaction initial velocity using p-Nitrophenyl-alpha-D-glucopyranoside as substrate at 50 mM after 3 mins by spectrophotometer relative to control; method in brief: as §4
[16] = test system: Geobacillus stearothermophilus; assay: Activity of Bacillus stearothermophilus alpha-glucosidase activity assessed as production of p-nitrophenol using p-nitrophenyl-alpha-D-glucopyranoside as substrate at 30 to 50 mM after 3 mins by spectrophotometer; method in brief: as §1
[17] = test system: Geobacillus stearothermophilus; assay: Activity of Bacillus stearothermophilus alpha-glucosidase activity assessed as production of p-nitrophenol using p-nitrophenyl-alpha-D-glucopyranoside as substrate at > 50 mM after 3 mins by spectrophotometer; method in brief: as §1
[18] = target: Intestinal-type alkaline phosphatase (Bos taurus) (UniProt P19111); assay: Increase of calf intestine alkaline phosphatase activity assessed as production of p-nitrophenol using p-nitrophenylphosphate as substrate at 50 mM after 3 mins by spectrophotometer
Sequence of Intestinal-type alkaline phosphatase (Bos taurus) (P19111 20-506 limits assumed): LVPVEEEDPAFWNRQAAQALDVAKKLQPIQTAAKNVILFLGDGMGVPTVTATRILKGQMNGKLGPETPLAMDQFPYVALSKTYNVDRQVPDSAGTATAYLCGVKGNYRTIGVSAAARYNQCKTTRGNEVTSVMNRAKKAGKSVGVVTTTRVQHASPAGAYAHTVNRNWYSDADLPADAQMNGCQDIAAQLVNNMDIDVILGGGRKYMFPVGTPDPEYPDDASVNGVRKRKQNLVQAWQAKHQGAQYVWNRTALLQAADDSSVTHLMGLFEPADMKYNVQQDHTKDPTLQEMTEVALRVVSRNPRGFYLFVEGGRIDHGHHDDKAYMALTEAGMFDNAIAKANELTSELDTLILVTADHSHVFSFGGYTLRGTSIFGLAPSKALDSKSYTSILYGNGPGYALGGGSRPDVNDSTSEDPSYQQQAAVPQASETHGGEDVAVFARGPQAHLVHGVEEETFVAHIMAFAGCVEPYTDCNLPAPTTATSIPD
Method in brief: (§5)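 Almond β-glucosidase or calf-intestine alkaline phosphatase, each at 2.5 × 10^-5 mg/mL, was incubated with 2.0 mM substrate and 0 or 50 mM solute in 0.10 M phosphate pH 7.0 at 37 °C. p-Nitrophenol production was followed over incubation time by absorbance at 405 nm.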

Saccharomyces cerevisiae [19] = assay: Increase of commercial yeast alpha-glucosidase activity assessed as production of p-nitrophenol using p-nitrophenyl-alpha-D-glucopyranoside as substrate at 50 mM after 3 mins by spectrophotometer; method in brief: as §2
Prunus dulcis = assay: Increase of almond beta-glucosidase activity assessed as production of p-nitrophenol using p-nitrophenyl-beta-D-glucopyranoside as substrate at 50 mM after 3 mins by spectrophotometer; method in brief: as §5
Saccharomyces cerevisiae [20] = assay: Increase of Saccharomyces cerevisiae alpha-glucosidase activity assessed as production of p-nitrophenol using p-nitrophenyl-alpha-D-glucopyranoside as substrate at 50 mM after 3 mins by spectrophotometer; method in brief: as §2
[21] = test system: Geobacillus stearothermophilus; assay: Increase of Bacillus stearothermophilus alpha-glucosidase activity assessed as production of p-nitrophenol using p-nitrophenyl-alpha-D-glucopyranoside as substrate at 50 mM after 3 mins by spectrophotometer; method in brief: as §1
[22] = test system: Geobacillus stearothermophilus; assay: Increase of Bacillus stearothermophilus alpha-glucosidase activity assessed as fold increase in reaction initial velocity using p-nitrophenyl-alpha-D-mannopyranoside as substrate at 750 mM after 3 mins by spectrophotometer relative to control; method in brief: as §4
[23] = test system: Geobacillus stearothermophilus; assay: Activity of Bacillus stearothermophilus alpha-glucosidase assessed as increase in urea concentration for enzyme deformation using p-nitrophenyl-alpha-D-glucopyranoside as substrate at 50 mM after 3 mins by spectrophotometer
[24] = test system: Geobacillus stearothermophilus; assay: Increase of Bacillus stearothermophilus alpha-glucosidase activity at 30 mM after 3 mins by spectrophotometer relative to control; method in brief: as §1
[25] = test system: Geobacillus stearothermophilus; assay: Activity of Bacillus stearothermophilus alpha-glucosidase activity assessed as production of p-nitrophenol using p-nitrophenyl-alpha-D-glucopyranoside as substrate at 200 mM after 3 mins by spectrophotometer; method in brief: as §1

Activity [1] | Activity (Saccharomyces cerevisiae [2]) | Activity (Saccharomyces cerevisiae [3]) | SMILES | other results
inactive | inactive | inactive | C[N+](C)(CC[N+](C)(C)CC(=O)[O-])CC(=O)[O-] | –
Active | inactive | inactive | CC[N+](CC)(CC)CC(=O)[O-] | Activity [4]: Active
inactive | inactive | inactive | C[N+](C)(C)CCCCCC(=O)[O-] | –
inactive | inactive | inactive | C[N+](C)(C)CCCC(=O)[O-] | –
inactive | inactive | inactive | OC[C@@H](O)[C@@H](O)[C@H](O)[C@@H](O)CO | –
inactive | inactive | inactive | OCC(O)CO | –
inactive | inactive | inactive | C[N+](C)(C)CC(=O)O | Activity [5]: Active; Activity [6]: Active; Activity [7]: inactive; Activity [8]: inactive
Active | inactive | inactive | C[N+]1(CC(=O)[O-])CCOCC1 | –
Active | inactive | inactive | C[N+]1(CC(=O)[O-])CCCCC1 | –
Active | Active | Active | CCCC[N+](CCCC)(CCCC)CC(=O)[O-] | fold change (FC) [9]: 0.8; fold change (FC) [10]: 0.5; fold change (FC) [11]: 0.8; fold change (FC) [12]: 0.9; fold change (FC) [13]: 0.8; fold change (FC) [14]: 0.8; fold change (FC) [15]: 2.5; Activity [5]: Active; Activity [6]: Active; Activity [7]: inactive; Activity [16]: Active; Activity [17]: Active; Activity [18]: Active; Activity (Saccharomyces cerevisiae [19]): Active; Activity (Prunus dulcis): Active; Activity (Saccharomyces cerevisiae [20]): Active; Activity [21]: Active; fold change (FC) [22]: 0.6; Activity [23]: Active; fold change (FC) [24]: 2.1
Active | Active | Active | CCC[N+](CCC)(CCC)CC(=O)[O-] | Activity [25]: Active
inactive | inactive | inactive | O[C@H]1[C@H](O)[C@@H](O)[C@H](O)[C@@H](O)[C@H]1O | –
